ChEMBL document CHEMBL1131483, “Discovery of novel pyridinopolyamines with potent antimicrobial activity: deconvolution of mixtures synthesized by solution-phase combinatorial chemistry” (1998)
Converted amounts (≈) assume the structure as drawn.

Experiments:
Type in all cases: functional
Klebsiella pneumoniae = assay: Minimum inhibitory concentration of Klebsiella pneumoniae growth.
Summary of the method: (§1)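 Broth-microdilution at 37 °C. Strains and media: E. faecalis ATCC 29212 in Todd-Hewitt, K. pneumoniae ATCC 13883 and P. vulgaris ATCC 8427 in nutrient broth, S. aureus ATCC 25923 in trypticase soy broth. About 1 × 10^7 cells/well, sample in 4% DMSO in water, duplicate. A595 read at 24 h versus a no-compound well. MIC is reported as a range. Ampicillin and tetracycline were controls.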

Streptococcus pyogenes [1] = assay: Minimum inhibitory concentration of Streptococcus pyogenes growth.
Summary of the method: (§2)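 Streptococcus pyogenes in Todd-Hewitt broth at 37 °C. The tier II strain is ATCC 49399. Overnight culture at about 1 × 10^7 cells/well, sample in 4% DMSO in water, duplicate. Percent growth versus a no-compound well by A595 at 24 h. MIC is a concentration range: full inhibition at the upper value, growth at the lower. Ampicillin and tetracycline were controls.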

Escherichia coli [2] = assay: (§3) Minimum inhibitory concentration of Escherichia coli growth.
Escherichia coli [3] = assay: as §3; remark: listed apart in the source
Enterococcus faecalis = assay: Minimum inhibitory concentration of Enterococcus faecalis growth.; summary of the method: as §1
Staphylococcus aureus = assay: Minimum inhibitory concentration of Staphylococcus aureus growth.; summary of the method: as §1
Streptococcus pyogenes [4] = assay: Minimum inhibitory concentration of Streptococcus pyogenes (wt) growth.; summary of the method: as §2
Proteus vulgaris = assay: Minimum inhibitory concentration of Proteus vulgaris growth.; summary of the method: as §1
Candida albicans = assay: Minimum inhibitory concentration of Candida albicans growth.
Summary of the method: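 Candida albicans ATCC 10231 in YM broth at 22 °C. Overnight culture added to sample in 4% DMSO in water, about 1 × 10^5 cells/well, 150 μL, duplicate. Growth scored visually at 48 h. MIC is reported as a concentration range: full inhibition at the upper value, viable cells at the lower. Amphotericin B was the positive control.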

Pseudomonas aeruginosa = assay: Minimum inhibitory concentration of Pseudomonas aeruginosa growth.
Summary of the method: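 Pseudomonas aeruginosa ATCC 27853 in nutrient broth at 37 °C. About 1 × 10^7 cells/well, sample in 4% DMSO in water, 150 μL, duplicate. Growth relative to an untreated well was read at A595 after 24 h. MIC is given as a range, complete inhibition at the higher concentration. Ciprofloxacin was the positive control.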

[5] = Streptococcus pyogenes, read-out: MIC
[6] = Escherichia coli, read-out: MIC

Row | MIC (Klebsiella pneumoniae) [µM] | MIC (Streptococcus pyogenes [1]; [5]) [µM] | MIC (Escherichia coli [2]) [µM] | MIC (Escherichia coli [3]; [6]) [µM] | MIC (Enterococcus faecalis) [µM] | MIC (Staphylococcus aureus) [µM] | MIC (Streptococcus pyogenes [4]) [µM] | MIC (Proteus vulgaris) [µM] | MIC (Candida albicans; Candida albicans) [µM] | MIC (Pseudomonas aeruginosa) [µM] | MIC (Streptococcus pyogenes [1]) [µM] | MIC (Escherichia coli [3]) [µM] | MIC (Candida albicans) [µM] | SMILES
1 | 50 (≈ 25.4 µg/mL) | 5 (≈ 2.54 µg/mL) | 12 (≈ 6.1 µg/mL) | 10 (≈ 5.09 µg/mL) | 12 (≈ 6.1 µg/mL) | 25 (≈ 12.7 µg/mL) | 6 (≈ 3.05 µg/mL) | 50 (≈ 25.4 µg/mL) | 50 (≈ 25.4 µg/mL) | 50 (≈ 25.4 µg/mL) |  |  |  | OCCCNCCN(Cc1ccccc1)Cc1cccc(CN(Cc2ccccc2)Cc2ccccc2)n1
2 | > 100 | 3 (≈ 2.11 µg/mL) | > 100 | 6 (≈ 4.22 µg/mL) | 6 (≈ 4.22 µg/mL) | 12 (≈ 8.43 µg/mL) | 6 (≈ 4.22 µg/mL) | > 100 | > 100 | > 100 |  |  |  | COC(=O)c1cccc(CN(Cc2cccc(C(F)(F)F)c2)Cc2cccc(CN(CCNCCCO)Cc3cccc(C(F)(F)F)c3)n2)c1
3 | > 100 | 3 (≈ 2.07 µg/mL) | > 100 | 6 (≈ 4.14 µg/mL) | 6 (≈ 4.14 µg/mL) | 6 (≈ 4.14 µg/mL) | 6 (≈ 4.14 µg/mL) | > 100 | > 100 | > 100 | 5 (≈ 3.45 µg/mL) | 5 (≈ 3.45 µg/mL) | > 100 | O=[N+]([O-])c1cccc(CN(Cc2cccc(C(F)(F)F)c2)Cc2cccc(CN(CCNCCCO)Cc3cccc(C(F)(F)F)c3)n2)c1
4 | 12 (≈ 7.26 µg/mL) | 5 (≈ 3.02 µg/mL) | > 100 | 25 (≈ 15.1 µg/mL) | 6 (≈ 3.63 µg/mL) | 6 (≈ 3.63 µg/mL) | 6 (≈ 3.63 µg/mL) | > 100 | < 12.5 | > 100 |  |  |  | Cc1cccc(CN(CCNCCCO)Cc2cccc(CN(Cc3cccc(C)c3)Cc3cccc(C(F)(F)F)c3)n2)c1
5 | > 100 | 5 (≈ 3.22 µg/mL) | > 100 | 10 (≈ 6.44 µg/mL) | > 100 | 12 (≈ 7.72 µg/mL) | 12 (≈ 7.72 µg/mL) | > 100 | > 100 | > 100 |  |  |  | O=[N+]([O-])c1cccc(CN(CCNCCCO)Cc2cccc(CN(Cc3cccc([N+](=O)[O-])c3)Cc3cccc([N+](=O)[O-])c3)n2)c1
6 | > 100 | 5 (≈ 2.75 µg/mL) | 6 (≈ 3.3 µg/mL) | 5 (≈ 2.75 µg/mL) | 6 (≈ 3.3 µg/mL) | 6 (≈ 3.3 µg/mL) | 6 (≈ 3.3 µg/mL) | > 100 | 12 (≈ 6.61 µg/mL) | > 100 |  |  |  | Cc1cccc(CN(CCNCCCO)Cc2cccc(CN(Cc3cccc(C)c3)Cc3cccc(C)c3)n2)c1
7 |  | > 100 |  | > 100 |  |  |  |  | > 100 |  |  |  |  | NCc1cccc(CNCCNCCCO)n1
8 | 12 (≈ 7.09 µg/mL) | 5 (≈ 2.95 µg/mL) | 25 (≈ 14.8 µg/mL) | 5 (≈ 2.95 µg/mL) | 6 (≈ 3.54 µg/mL) | 6 (≈ 3.54 µg/mL) | 6 (≈ 3.54 µg/mL) | > 100 | < 12.5 | > 100 |  |  |  | Cc1cccc(CN(CCNCCCO)Cc2cccc(CN(Cc3ccccc3)Cc3cccc(C(F)(F)F)c3)n2)c1

Further lines, the compound ahead of its results:

Row | SMILES | MIC (Klebsiella pneumoniae) [µM] | MIC (Streptococcus pyogenes [1]; [5]) [µM] | MIC (Escherichia coli [2]) [µM] | MIC (Escherichia coli [3]; [6]) [µM] | MIC (Enterococcus faecalis) [µM] | MIC (Staphylococcus aureus) [µM] | MIC (Streptococcus pyogenes [4]) [µM] | MIC (Proteus vulgaris) [µM] | MIC (Candida albicans; Candida albicans) [µM] | MIC (Pseudomonas aeruginosa) [µM] | MIC (Streptococcus pyogenes [1]) [µM] | MIC (Escherichia coli [3]) [µM] | MIC (Candida albicans) [µM]
9 | OCCCNCCN(Cc1cccc(F)c1)Cc1cccc(CN(Cc2cccc(F)c2)Cc2cccc(F)c2)n1 |  | 5 (≈ 2.81 µg/mL) | 12 (≈ 6.75 µg/mL) | 5 (≈ 2.81 µg/mL) | 25 (≈ 14.1 µg/mL) | 12 (≈ 6.75 µg/mL) | 6 (≈ 3.38 µg/mL) |  | 50 (≈ 28.1 µg/mL) |  |  |  | 
10 | COC(=O)c1cccc(CN(CCNCCCO)Cc2cccc(CN(Cc3cccc(C(=O)OC)c3)Cc3cccc(C(=O)OC)c3)n2)c1 |  | 10 (≈ 6.83 µg/mL) | 25 (≈ 17.1 µg/mL) | 20 (≈ 13.7 µg/mL) | > 100 | 25 (≈ 17.1 µg/mL) | 12 (≈ 8.19 µg/mL) |  | 50 (≈ 34.1 µg/mL) |  |  |  | 
11 | OCCCN(CCN(Cc1ccccc1)Cc1cccc(CN(Cc2ccccc2)Cc2ccccc2)n1)Cc1ccccc1 |  | 25 (≈ 15 µg/mL) |  | 25 (≈ 15 µg/mL) |  |  |  |  | 5 (≈ 2.99 µg/mL) |  |  |  | 
12 | Cc1cccc(CN(CCNCCCO)Cc2cccc(CN(Cc3cccc([N+](=O)[O-])c3)Cc3cccc(C(F)(F)F)c3)n2)c1 | > 100 | 5 (≈ 3.18 µg/mL) | > 100 | 25 (≈ 15.9 µg/mL) | 6 (≈ 3.81 µg/mL) | 6 (≈ 3.81 µg/mL) | 6 (≈ 3.81 µg/mL) | > 100 | 50 (≈ 31.8 µg/mL) | > 100 |  |  | 
13 | Cc1cccc(CN(CCNCCCO)Cc2cccc(CN(Cc3cccc(F)c3)Cc3cccc(C(F)(F)F)c3)n2)c1 | 25 (≈ 15.2 µg/mL) | 5 (≈ 3.04 µg/mL) | > 100 | 5 (≈ 3.04 µg/mL) | 6 (≈ 3.65 µg/mL) | 6 (≈ 3.65 µg/mL) | 6 (≈ 3.65 µg/mL) | > 100 | < 12.5 | > 100 |  |  | 
14 | COC(=O)c1cccc(CN(Cc2cccc(C(F)(F)F)c2)Cc2cccc(CN(CCNCCCO)Cc3cccc(C)c3)n2)c1 | > 100 | 5 (≈ 3.24 µg/mL) | > 100 | 25 (≈ 16.2 µg/mL) | 6 (≈ 3.89 µg/mL) | 12 (≈ 7.79 µg/mL) | 6 (≈ 3.89 µg/mL) | > 100 | < 12.5 | > 100 |  |  | 
15 | Cc1cccc(CN(CCNCCCO)Cc2cccc(CN(Cc3cccc(C(F)(F)F)c3)Cc3cccc(C(F)(F)F)c3)n2)c1 | > 100 | 5 (≈ 3.29 µg/mL) | > 100 | 25 (≈ 16.5 µg/mL) | 6 (≈ 3.95 µg/mL) | 12 (≈ 7.9 µg/mL) | 6 (≈ 3.95 µg/mL) | > 100 | > 100 | > 100 |  |  | 
16 | OCCCNCCN(Cc1cccc(C(F)(F)F)c1)Cc1cccc(CN(Cc2cccc(F)c2)Cc2cccc(C(F)(F)F)c2)n1 | > 100 | 6 (≈ 3.98 µg/mL) | > 100 | 6 (≈ 3.98 µg/mL) | 6 (≈ 3.98 µg/mL) | 12 (≈ 7.95 µg/mL) | 6 (≈ 3.98 µg/mL) | > 100 | > 100 | > 100 |  |  | 
17 | OCCCNCCN(Cc1cccc(C(F)(F)F)c1)Cc1cccc(CN(Cc2ccccc2)Cc2cccc(C(F)(F)F)c2)n1 | 50 (≈ 32.2 µg/mL) | 3 (≈ 1.93 µg/mL) | > 100 | 3 (≈ 1.93 µg/mL) | 12 (≈ 7.74 µg/mL) | 25 (≈ 16.1 µg/mL) | 12 (≈ 7.74 µg/mL) | > 100 | > 100 | > 100 |  |  | 
18 | Cc1cccc(CN(Cc2cccc(C(F)(F)F)c2)Cc2cccc(CN(CCNCCCO)Cc3cccc(C(F)(F)F)c3)n2)c1 | 100 (≈ 65.9 µg/mL) | 3 (≈ 1.98 µg/mL) | > 100 | 3 (≈ 1.98 µg/mL) | 6 (≈ 3.95 µg/mL) | 12 (≈ 7.9 µg/mL) | 6 (≈ 3.95 µg/mL) | > 100 | > 100 | > 100 |  |  | 
19 | OCCCNCCN(Cc1cccc(C(F)(F)F)c1)Cc1cccc(CN(Cc2cccc(C(F)(F)F)c2)Cc2cccc(C(F)(F)F)c2)n1 | > 100 | 5 (≈ 3.56 µg/mL) | > 100 | 5 (≈ 3.56 µg/mL) | > 100 | 6 (≈ 4.28 µg/mL) | 12 (≈ 8.55 µg/mL) | > 100 | > 100 | > 100 |  |  | 
